In ChEMBL document CHEMBL1152812, “Novel trans-2-aryl-cyclopropylamine analogues as potent and selective dipeptidyl peptidase IV inhibitors” (Bioorg Med Chem, 2009):
Each block holds one molecule with its values, some of them ahead of it. Active and inactive are the calls of the source. The rule behind the calls is not given here.

Tests used:
Dipeptidyl peptidase 2 = Dipeptidyl peptidase 2 (Homo sapiens, UniProt Q9UHL4); test: Inhibition of human DPP2
Prolyl endopeptidase FAP = target: T1, Prolyl endopeptidase FAP (Homo sapiens, UniProt Q12884); test: Inhibition of human FAP
T1 sequence (Q12884 whole entry): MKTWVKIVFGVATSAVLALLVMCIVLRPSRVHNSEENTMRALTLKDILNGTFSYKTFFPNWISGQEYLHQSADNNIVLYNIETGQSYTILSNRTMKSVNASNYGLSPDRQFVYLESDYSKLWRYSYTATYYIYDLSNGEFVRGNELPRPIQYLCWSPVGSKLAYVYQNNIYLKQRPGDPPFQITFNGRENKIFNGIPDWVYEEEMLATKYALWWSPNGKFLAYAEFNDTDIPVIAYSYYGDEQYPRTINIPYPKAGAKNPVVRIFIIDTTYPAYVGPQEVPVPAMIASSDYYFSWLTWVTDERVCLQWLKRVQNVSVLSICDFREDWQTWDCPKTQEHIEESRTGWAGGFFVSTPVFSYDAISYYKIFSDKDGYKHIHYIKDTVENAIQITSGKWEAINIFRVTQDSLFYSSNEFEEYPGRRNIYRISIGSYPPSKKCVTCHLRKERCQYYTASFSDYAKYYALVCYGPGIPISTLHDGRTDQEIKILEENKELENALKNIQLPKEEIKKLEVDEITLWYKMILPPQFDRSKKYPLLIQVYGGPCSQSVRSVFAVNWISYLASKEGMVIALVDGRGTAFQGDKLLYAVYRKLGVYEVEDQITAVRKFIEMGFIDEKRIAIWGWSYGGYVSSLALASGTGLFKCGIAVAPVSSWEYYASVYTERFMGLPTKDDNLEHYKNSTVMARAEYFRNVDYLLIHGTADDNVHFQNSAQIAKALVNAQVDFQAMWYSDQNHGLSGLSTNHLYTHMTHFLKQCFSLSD

Dipeptidyl peptidase 8 [1] = target: T2, Dipeptidyl peptidase 8 (Homo sapiens, UniProt Q6V1X1); test: Inhibition of human DPP8
Target sequence in this assay (Q6V1X1 whole entry): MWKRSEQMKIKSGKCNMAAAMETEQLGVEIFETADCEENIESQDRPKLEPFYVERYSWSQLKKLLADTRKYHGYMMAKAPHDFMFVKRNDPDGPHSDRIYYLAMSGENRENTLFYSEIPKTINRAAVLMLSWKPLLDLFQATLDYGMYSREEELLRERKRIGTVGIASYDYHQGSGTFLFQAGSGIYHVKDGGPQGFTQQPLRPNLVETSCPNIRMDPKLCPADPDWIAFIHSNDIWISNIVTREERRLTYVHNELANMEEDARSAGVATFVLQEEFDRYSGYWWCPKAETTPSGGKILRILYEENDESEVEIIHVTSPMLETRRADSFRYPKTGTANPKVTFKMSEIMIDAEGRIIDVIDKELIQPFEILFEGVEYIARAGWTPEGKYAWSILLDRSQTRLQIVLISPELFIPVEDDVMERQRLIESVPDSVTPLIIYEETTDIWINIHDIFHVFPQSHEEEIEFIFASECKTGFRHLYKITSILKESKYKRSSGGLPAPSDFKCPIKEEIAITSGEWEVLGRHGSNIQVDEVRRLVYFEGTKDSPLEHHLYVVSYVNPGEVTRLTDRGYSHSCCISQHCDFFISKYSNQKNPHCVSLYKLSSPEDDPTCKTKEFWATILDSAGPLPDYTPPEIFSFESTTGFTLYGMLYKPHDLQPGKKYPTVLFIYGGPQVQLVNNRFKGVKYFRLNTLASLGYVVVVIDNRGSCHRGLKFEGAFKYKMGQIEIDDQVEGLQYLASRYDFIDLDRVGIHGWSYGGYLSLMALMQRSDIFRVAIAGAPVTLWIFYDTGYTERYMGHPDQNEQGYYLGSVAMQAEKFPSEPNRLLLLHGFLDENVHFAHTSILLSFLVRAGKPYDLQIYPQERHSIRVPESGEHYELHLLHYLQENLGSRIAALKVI

Rattus norvegicus [2] = test: (§1) Oral bioavailability in rat at 10 mg/kg, po; assay type: ADME, organism-based; details: in vivo
Procedure, shortened: (§2)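 Rat pharmacokinetics after dosing at 5 mg/kg iv and 10 mg/kg po. Parameters derived: plasma clearance, oral Cmax, oral half-life, dose-normalised oral AUC and oral bioavailability (F).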

[3] = Half life in rat at 10 mg/kg, po; assay type: ADME, organism-based; design: dose 10 mg/kg, route oral; details: in vivo; procedure, shortened: as §2
[4] = Cmax in rat at 10 mg/kg, po; assay type: ADME, organism-based; design: dose 10 mg/kg, route oral; details: in vivo; procedure, shortened: as §2
[5] = Plasma clearance in rat at 5 mg/kg, iv or 10 mg/kg, po; assay type: ADME, organism-based; procedure, shortened: as §2
Rattus norvegicus [6] = test: Inhibition of DPP4 in Wistar rat plasma at 10 mg/kg, po after 24 hrs; assay type: functional, organism-based; design: dose 10 mg/kg
Procedure, shortened: (§3)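 Adult male Wistar rats (n = 4–6/group) given a single oral gavage of 10 mg/kg in 0.5% methyl cellulose. Tail-vein blood (25–50 µl) taken at timed points and plasma kept frozen. Plasma (10 µl) mixed with 150 µM Gly-Pro-AMC in 25 mM Tris-HCl pH 7.4, 140 mM NaCl, 10 mM KCl, 0.1% BSA. Fluorescence read at ex 390/em 460 nm. Activity in U/mL; mean ± SEM.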

Mus musculus = test: Reduction in glucose excursion in C57BL/6J lean mouse at 3 mg/kg, po pretreated 30 mins before glucose challenge measured after 120 mins by oral glucose tolerance test relative to control; assay type: functional, organism-based; design: dose 3 mg/kg
Procedure, shortened: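 Fasted overnight: adult male C57BL/6 mice (20–25 g, 6–8 weeks old, n = 6/group), grouped by tail-vein glucometer reading. Oral gavage of test agent in distilled water at −30 min (1, 3 or 10 mg/kg), then 3 g/kg oral glucose (400 mg/mL) at 0 min.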

[7] = as §1; assay type: ADME, organism-based; details: in vivo; procedure, shortened: as §2
Dipeptidyl peptidase 8 [8] = target: T2, Dipeptidyl peptidase 8; test: Inhibition of human DPP8 at 20 uM
Target sequence in this assay (Q6V1X1 whole entry, looked up): as the sequence (Q6V1X1 whole entry) above

[9] = Plasma clearance in rat at 5 mg/kg, iv or 25 mg/kg, po; assay type: ADME, organism-based
Procedure, shortened: (§4)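 Rat pharmacokinetics after dosing at 5 mg/kg iv and 25 mg/kg po. Parameters derived: plasma clearance, oral Cmax, oral half-life, dose-normalised oral AUC and oral bioavailability (F).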

[10] = Cmax in rat at 25 mg/kg, po; assay type: ADME, organism-based; design: dose 25 mg/kg, route oral; details: in vivo; procedure, shortened: as §4
[11] = Oral bioavailability in rat at 25 mg/kg, po; assay type: ADME, organism-based; details: in vivo; procedure, shortened: as §4
[12] = Half life in rat at 25 mg/kg, po; assay type: ADME, organism-based; design: dose 25 mg/kg, route oral; details: in vivo; procedure, shortened: as §4
hERG (KCNH2) = hERG (KCNH2) (Homo sapiens, UniProt Q12809); test: Inhibition of human ERG at 10 uM
Procedure, shortened: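 hERG binding; percent inhibition at a test concentration of 10 µM.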

Rattus norvegicus [13] = test: Inhibition of DPP4 in Wistar rat plasma at 10 mg/kg, po within 30 mins; assay type: functional; details: 0.5 h; procedure, shortened: as §3
Rattus norvegicus [14] = test: Inhibition of DPP4 in Wistar rat plasma at 10 mg/kg, po after 8 hrs; assay type: functional; procedure, shortened: as §3

Sequence of hERG (KCNH2) (Q12809 whole entry): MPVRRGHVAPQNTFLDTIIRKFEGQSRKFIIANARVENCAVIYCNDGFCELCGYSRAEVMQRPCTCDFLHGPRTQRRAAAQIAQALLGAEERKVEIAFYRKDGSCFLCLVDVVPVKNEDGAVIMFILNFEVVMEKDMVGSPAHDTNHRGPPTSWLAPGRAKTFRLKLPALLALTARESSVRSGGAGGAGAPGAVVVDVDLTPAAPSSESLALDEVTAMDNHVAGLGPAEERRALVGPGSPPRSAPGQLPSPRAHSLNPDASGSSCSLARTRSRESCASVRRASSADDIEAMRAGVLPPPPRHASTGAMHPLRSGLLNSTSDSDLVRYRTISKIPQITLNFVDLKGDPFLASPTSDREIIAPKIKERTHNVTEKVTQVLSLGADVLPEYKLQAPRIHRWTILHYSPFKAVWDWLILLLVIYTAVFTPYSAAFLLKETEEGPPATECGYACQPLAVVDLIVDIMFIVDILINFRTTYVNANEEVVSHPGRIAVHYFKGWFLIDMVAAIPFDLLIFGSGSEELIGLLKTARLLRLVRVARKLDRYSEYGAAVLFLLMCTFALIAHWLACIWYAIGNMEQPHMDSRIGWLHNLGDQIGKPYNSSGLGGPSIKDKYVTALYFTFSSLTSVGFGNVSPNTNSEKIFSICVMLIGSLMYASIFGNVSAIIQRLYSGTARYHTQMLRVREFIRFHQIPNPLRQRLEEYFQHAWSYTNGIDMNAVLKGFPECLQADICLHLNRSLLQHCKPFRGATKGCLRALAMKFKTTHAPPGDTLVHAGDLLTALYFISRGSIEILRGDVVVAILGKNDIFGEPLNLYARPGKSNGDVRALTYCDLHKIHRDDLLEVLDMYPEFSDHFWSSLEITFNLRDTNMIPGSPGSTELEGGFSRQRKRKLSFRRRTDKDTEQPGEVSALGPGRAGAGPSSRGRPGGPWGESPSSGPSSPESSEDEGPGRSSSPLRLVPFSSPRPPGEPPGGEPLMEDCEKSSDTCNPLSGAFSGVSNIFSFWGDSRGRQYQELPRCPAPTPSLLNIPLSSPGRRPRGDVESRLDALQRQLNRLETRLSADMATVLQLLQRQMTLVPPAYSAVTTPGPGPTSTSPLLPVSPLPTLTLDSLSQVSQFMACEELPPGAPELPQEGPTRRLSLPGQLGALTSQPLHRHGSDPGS

Compound: N[C@@H](CC(=O)N1CCn2c(nnc2C(F)(F)F)C1)Cc1cc(F)c(F)cc1F
Activity (Rattus norvegicus [6]): inactive
Activity (Mus musculus): Active

Compound: CC(C)(CC(=O)N[C@H]1C[C@@H]1c1ccc(Cl)c(Cl)c1)NCC(=O)N1CCC[C@H]1C#N
IC50 (Dipeptidyl peptidase 2): > 20 µM
IC50 (Prolyl endopeptidase FAP): > 20 µM
IC50 (Dipeptidyl peptidase 8 [1]): > 20 µM

Compound: CC(C)(CC(=O)N[C@H]1C[C@@H]1c1ccc(F)cc1)NCC(=O)N1CCC[C@H]1C#N
IC50 (Dipeptidyl peptidase 2): > 20 µM
IC50 (Prolyl endopeptidase FAP): > 20 µM
IC50 (Dipeptidyl peptidase 8 [1]): > 20 µM

Compound: CC(C)(CC(=O)N[C@H]1C[C@@H]1c1ccccc1)NCC(=O)N1C[C@@H](F)C[C@H]1C#N
IC50 (Dipeptidyl peptidase 2): > 20 µM
IC50 (Prolyl endopeptidase FAP): > 20 µM
IC50 (Dipeptidyl peptidase 8 [1]): > 20 µM

Compound: CC(C)(CC(=O)N[C@H]1C[C@@H]1c1cccnc1)NCC(=O)N1C[C@@H](F)C[C@H]1C#N
IC50 (Dipeptidyl peptidase 2): > 20 µM
IC50 (Prolyl endopeptidase FAP): > 20 µM
inhibition (Dipeptidyl peptidase 8 [8]): 17%
IC50 (Dipeptidyl peptidase 8 [1]): > 20 µM

Compound: CC(C)(CC(=O)N[C@H]1C[C@@H]1c1cccc(Cl)c1)NCC(=O)N1CCC[C@H]1C#N (stereo in doubt; 22)
IC50 (Dipeptidyl peptidase 2): > 20 µM
IC50 (Prolyl endopeptidase FAP): > 20 µM
IC50 (Dipeptidyl peptidase 8 [1]): > 20 µM

Compound: CC(C)(CC(=O)N[C@H]1C[C@@H]1c1cccc(OC(F)(F)F)c1)NCC(=O)N1C[C@@H](F)C[C@H]1C#N
IC50 (Dipeptidyl peptidase 2): > 20 µM
IC50 (Prolyl endopeptidase FAP): > 20 µM
IC50 (Dipeptidyl peptidase 8 [1]): > 20 µM

Compound: COc1ccc([C@H]2C[C@@H]2NC(=O)CC(C)(C)NCC(=O)N2C[C@@H](F)C[C@H]2C#N)cc1
clearance [9]: 1.2 L/h/kg
IC50 (Dipeptidyl peptidase 2): > 20 µM
IC50 (Prolyl endopeptidase FAP): > 20 µM
Cmax [10]: 0.347 µg/mL
bioavailability [11]: 28%
half-life [12]: 5.3 h
IC50 (Dipeptidyl peptidase 8 [1]): > 20 µM

Compound: CC(C)(CC(=O)N[C@H]1C[C@@H]1c1ccc(C(F)(F)F)cc1)NCC(=O)N1CCC[C@H]1C#N
IC50 (Dipeptidyl peptidase 2): > 20 µM
IC50 (Prolyl endopeptidase FAP): > 20 µM
IC50 (Dipeptidyl peptidase 8 [1]): > 20 µM

Compound: CC(C)(CC(=O)N[C@H]1C[C@@H]1c1ccc(F)cc1F)NCC(=O)N1CCC[C@H]1C#N
IC50 (Dipeptidyl peptidase 2): > 20 µM
IC50 (Prolyl endopeptidase FAP): > 20 µM
IC50 (Dipeptidyl peptidase 8 [1]): > 20 µM

Compound: CC(C)(CC(=O)N[C@H]1C[C@@H]1c1cccc(Cl)c1)NCC(=O)N1CCC[C@H]1C#N (stereo in doubt; 18k)
IC50 (Dipeptidyl peptidase 2): > 20 µM
IC50 (Prolyl endopeptidase FAP): > 20 µM
IC50 (Dipeptidyl peptidase 8 [1]): > 20 µM

Compound: CCOc1cccc([C@H]2C[C@@H]2NC(=O)CC(C)(C)NCC(=O)N2C[C@@H](F)C[C@H]2C#N)c1
IC50 (Dipeptidyl peptidase 2): > 20 µM
IC50 (Dipeptidyl peptidase 8 [1]): > 20 µM

Compound: COc1ccc([C@H]2C[C@@H]2NC(=O)CC(C)(C)NCC(=O)N2CCC[C@H]2C#N)cc1OC
IC50 (Dipeptidyl peptidase 2): > 20 µM
IC50 (Prolyl endopeptidase FAP): > 20 µM
IC50 (Dipeptidyl peptidase 8 [1]): > 20 µM

Compound: CC(C)(CC(=O)N[C@H]1C[C@@H]1c1cccc(C(F)(F)F)c1)NCC(=O)N1CCC[C@H]1C#N
IC50 (Dipeptidyl peptidase 2): > 20 µM
IC50 (Prolyl endopeptidase FAP): > 20 µM
IC50 (Dipeptidyl peptidase 8 [1]): > 20 µM

Compound: CC(C)(CC(=O)N[C@H]1C[C@@H]1c1cccc(F)c1)NCC(=O)N1CCC[C@H]1C#N
IC50 (Dipeptidyl peptidase 2): > 20 µM
IC50 (Prolyl endopeptidase FAP): > 20 µM
IC50 (Dipeptidyl peptidase 8 [1]): > 20 µM

Compound: CC(C)(CC(=O)N[C@H]1C[C@@H]1c1ccc(Cl)cc1)NCC(=O)N1CCC[C@H]1C#N
IC50 (Dipeptidyl peptidase 2): > 20 µM
IC50 (Prolyl endopeptidase FAP): > 20 µM
IC50 (Dipeptidyl peptidase 8 [1]): > 20 µM

Compound: Cc1ncsc1[C@H]1C[C@@H]1NC(=O)CC(C)(C)NCC(=O)N1C[C@@H](F)C[C@H]1C#N
inhibition in vivo at 10 mg/kg (Rattus norvegicus [13]): 60%
inhibition in vivo at 10 mg/kg (Rattus norvegicus [14]): 30%
IC50 (Dipeptidyl peptidase 2): > 20 µM
IC50 (Prolyl endopeptidase FAP): > 20 µM
inhibition (Dipeptidyl peptidase 8 [8]): 23%
IC50 (Dipeptidyl peptidase 8 [1]): > 20 µM

Further lines, with some results ahead:

IC50 (Dipeptidyl peptidase 2): > 20 µM
IC50 (Prolyl endopeptidase FAP): > 20 µM
IC50 (Dipeptidyl peptidase 8 [1]): > 20 µM
Compound: CC(C)(CC(=O)N[C@H]1C[C@@H]1c1cc(F)cc(F)c1)NCC(=O)N1CCC[C@H]1C#N

IC50 (Dipeptidyl peptidase 2): > 20 µM
IC50 (Prolyl endopeptidase FAP): > 20 µM
F (Rattus norvegicus [2]): 194%
half-life [3]: 6.8 h
Cmax [4]: 0.898 µg/mL
IC50 (Dipeptidyl peptidase 8 [1]): > 20 µM
clearance [5]: 7.44 L/h/kg
Compound: COc1cccc([C@H]2C[C@@H]2NC(=O)CC(C)(C)NCC(=O)N2C[C@@H](F)C[C@H]2C#N)c1

IC50 (Dipeptidyl peptidase 2): > 20 µM
IC50 (Prolyl endopeptidase FAP): > 20 µM
IC50 (Dipeptidyl peptidase 8 [1]): > 20 µM
Compound: CC(C)(CC(=O)N[C@H]1C[C@@H]1c1cccc(OC(F)(F)F)c1)NCC(=O)N1CCC[C@H]1C#N

IC50 (Dipeptidyl peptidase 2): > 20 µM
IC50 (Prolyl endopeptidase FAP): > 20 µM
bioavailability [7]: 29%
half-life [3]: 1.2 h
Cmax [4]: 0.175 µg/mL
clearance [5]: 3.3 L/h/kg
Compound: CC(C)(CC(=O)N[C@H]1C[C@@H]1c1cccc(F)c1)NCC(=O)N1C[C@@H](F)C[C@H]1C#N

IC50 (Dipeptidyl peptidase 2): > 20 µM
IC50 (Prolyl endopeptidase FAP): > 20 µM
IC50 (Dipeptidyl peptidase 8 [1]): > 20 µM
Compound: CC(C)(CC(=O)N[C@H]1C[C@@H]1c1ccc(F)c(F)c1)NCC(=O)N1CCC[C@H]1C#N

IC50 (Dipeptidyl peptidase 2): 16 µM
IC50 (Prolyl endopeptidase FAP): > 20 µM
IC50 (Dipeptidyl peptidase 8 [1]): > 20 µM
Compound: CC(C)(CC(=O)N[C@H]1C[C@@H]1c1ccccc1)NCC(=O)N1CCC[C@H]1C#N

IC50 (Dipeptidyl peptidase 2): 17 µM
IC50 (Prolyl endopeptidase FAP): > 20 µM
IC50 (Dipeptidyl peptidase 8 [1]): > 20 µM
Compound: CC(C)(CC(=O)N[C@@H]1C[C@H]1c1cccc(Cl)c1)NCC(=O)N1CCC[C@H]1C#N

clearance [9]: 11.3 L/h/kg
IC50 (Dipeptidyl peptidase 2): 0.59 µM
Cmax [10]: 0.454 µg/mL
bioavailability [11]: 53%
half-life [12]: 3.2 h
Compound: CC(C)(CC(=O)N[C@H]1C[C@@H]1c1cccc(Cl)c1)NCC(=O)N1CC(F)(F)C[C@H]1C#N
inhibition at 10 µM (hERG (KCNH2)): 15%

IC50 (Dipeptidyl peptidase 2): 5.2 µM
IC50 (Prolyl endopeptidase FAP): > 20 µM
Compound: CC(C)(CC(=O)N[C@@H]1C[C@H]1c1cccc(Cl)c1)NCC(=O)N1C[C@@H](F)C[C@H]1C#N
